Screening results (PubChem BioAssay)
An excerpt weighted towards active compounds, which were near 1.5% of everything screened.
CSN deneddyl inh: inhibitors of CSN-mediated cullin deneddylation, primary screen, biochemical, fluorescence polarization, uHTS. inhibition, % at 12.5 µM. Purified CSN, SCF-Nedd8-OG deneddylation. COP9 signalosome complex subunit 5 (Homo sapiens), Q92905. 0.38% of 360,000 active;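 active = pattern-corrected inhibition above about 35%, with an unprinted fluorescence ratio check between 0.5 and 1.5, limit read from the data, passing the limit was not always enough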;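 note: 0% = enzyme with substrate and 100% = substrate without enzyme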
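Material: purified human Csn5 enzyme expressed in HEK293T cells / Medium: Tris buffer pH 7.5, NaCl, DTT, Tween-20, trehalose, ovalbumin / Compound dosing: 12.5 µM single point / Schedule: 90 min incubation of compound, enzyme and substrate at room temperature / Signal: fluorescence polarization of the substrate / Control set: no-enzyme wells high, enzyme-with-substrate wells low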
Rev-erbA mod: modulators of Rev-erb alpha DNA binding, primary screen, biochemical, FITC-DNA, fluorescence polarization, uHTS; Nuclear receptor subfamily 1 group D member 1 (Homo sapiens), P20393; Rev-erbα–FITC-DNA binding, 90 min; activity, % at 10 µM; 0.79% of 370,000 active;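 active = activity above about 14%, limit read from the data; passing the limit was not always enough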;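 note: 0% = DMSO wells with 35 nM protein and 100% = DMSO wells with 750 nM protein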
aDG glyco up: activators of alpha-DG glycosylation, primary screen, uHTS, Pro5-aDG cells, AlphaScreen; alpha-DG glycosylation AlphaScreen (IIH6); 0% Pro5, 100% B10-LARGE cell signal; activation, % at 10 µM; 0.22% of 360,000 active;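 active = activation of at least 8% versus controls, or a plate z-score of at least 8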;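 note: Pro5 are CHO cells carrying HIG-tagged alpha-DG that lacks glycosylation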
HNF4A DNA FP: change in binding of human HNF4A to DNA, primary screen, biochemical, fluorescence polarization, FITC-DNA; activity change, % at 10 µM; 0.3% of 360,000 active; 1 h; Hepatocyte nuclear factor 4-alpha (Homo sapiens), P41235; in the data active = activity change above about 30%, passing the limit was not always enough
Target sequence (P41235 whole entry, looked up): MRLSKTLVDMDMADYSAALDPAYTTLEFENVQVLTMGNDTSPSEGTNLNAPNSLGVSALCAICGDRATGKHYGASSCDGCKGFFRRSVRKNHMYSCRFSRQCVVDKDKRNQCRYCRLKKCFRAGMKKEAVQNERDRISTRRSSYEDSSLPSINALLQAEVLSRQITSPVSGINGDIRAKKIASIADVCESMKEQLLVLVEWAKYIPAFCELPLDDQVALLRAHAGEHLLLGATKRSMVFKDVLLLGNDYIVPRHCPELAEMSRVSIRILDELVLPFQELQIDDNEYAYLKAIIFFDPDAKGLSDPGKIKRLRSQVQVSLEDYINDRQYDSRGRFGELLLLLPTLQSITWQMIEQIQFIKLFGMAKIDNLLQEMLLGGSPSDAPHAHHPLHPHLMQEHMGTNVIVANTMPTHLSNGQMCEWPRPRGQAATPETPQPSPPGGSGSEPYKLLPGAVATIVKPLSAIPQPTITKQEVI
CSN5 deneddyl: Csn5 deneddylation inhibitors, confirmation, biochemical, fluorescence polarization, single concentration, SCF-Nedd8OG substrate. shares compounds with CSN deneddyl inh. inhibition, % at 16.6 µM. Csn5 deneddylation of SCF-Nedd8OG, 90 min. 62% of 540 active; in the data active = inhibition above about 50%;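 note: 0% = DMSO with enzyme and 100% = no enzyme wells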
MMP-2 counter: MMP-2 protease inhibition counter-screen, confirmation, counter-screen for CSN deneddylation inhibitor project, biochemical, fluorescence, single concentration. shares compounds with CSN deneddyl inh. recombinant MMP-2, FRET substrate fluorescence, 60 min. inhibition, % at 16.6 µM. 33% of 540 active. AID 720655, 2013;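 active = corrected plate-normalized z-score of 5 or more, or -5 or less, or inhibition of 15% or more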;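 note: plate controls were DMSO wells with enzyme for no effect and buffer wells lacking MMP-2 for full effect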
Thrombin counter: thrombin (bovine) inhibition, counter-screen for CSN hits; AID 720656; bovine thrombin cleavage of Ub4-pepOG, fluorescence polarization; 49% of 540 active; inhibition, % at 16.6 µM; shares compounds with CSN deneddyl inh;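 active = inhibition at or above a set limit, with a fluorescence interference ratio between 0.5 and a set maximum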
The depositor's hits bear a star; . = not tested or not shown.

SMILES | CSN deneddyl inh | Rev-erbA mod | aDG glyco up | HNF4A DNA FP | CSN5 deneddyl | MMP-2 counter | Thrombin counter
COc1ccc(-c2cc(NC=O)c3ncc(-c4ccc(C(C)=O)cc4)n3c2)cn1 | 42* | -1 | 0 | 22 | 100* | 5 | 3
O=C(O)CCCN1C(=O)/C(=C\C(Cl)=C\c2ccccc2)SC1=S | 40* | 2 | 0 | -7 | 75* | 30* | -3
COC(=O)C1CN(Cc2cn(Cc3ccc(F)cc3)nn2)CCS(=O)(=O)N1Cc1ccc(OC)cc1 (stereo not drawn) | . | 2 | . | . | . | . | .
COc1ccccc1C(=O)COC(=O)c1cc(=O)[nH]c2ccccc12 | 3 | 14 | 0 | -4 | . | . | .
COc1ccc(/C=N/N2C(=O)CSC2=S)cc1Br | 58* | -26 | 0 | 61* | 51* | 5 | 54*
CCOc1cc(/C=C2\SC(=S)N(NC(=O)c3cccnc3)C2=O)ccc1O | 36* | 5 | 0 | 49* | 58* | 2 | 36*
N#C/C(=C\c1ccc(O)cc1)c1nc2ccccc2o1 | 48* | 7 | 0 | 57* | 114* | -13 | 39*
CC(=O)c1ccc(NC(=O)CSc2nnc(-c3ccco3)c(-c3ccco3)n2)cc1 | 42 | 0 | 0 | -30 | . | . | .
O=C1/C(=C\c2ccc(O)c(O)c2)N=C2CCCCCN12 | 38* | 8 | 0 | 32 | 69* | 6 | 45*
COc1ccccc1-n1cnc2c(c1=O)c1nc3ccccc3nc1n2-c1ccc(C)c(C)c1 | 88* | -25 | 0 | 23 | 124* | 9 | 2
C/C(=N\NC(=O)c1cc(-c2cccc([N+](=O)[O-])c2)n[nH]1)c1ccccc1O | 40* | -11 | 0 | -15 | . | 5 | 1
Cc1cc(/C=C2\SC(=S)N(C)C2=O)c(C)n1-c1ccc(O)cc1 | 51* | 13 | -1 | 79* | 181* | 5 | 62*
CCN1CCCCC(NC(=O)COCc2ccccc2)C1=O (stereo not drawn) | . | 6 | . | . | . | . | .
CCc1ccc(Nc2n[n+](-c3ccccc3)c(-c3ccc(N(CC)CC)cc3)s2)cc1 | 91* | 5 | 0 | 175 | 13 | -79* | -84
COC(=O)C1=CN(c2ccc(F)cc2)C(N)=C(C#N)C1c1cccc(F)c1 (stereo not drawn) | -1 | 1 | 0 | 0 | . | . | .
Cc1cc(/C=C2\SC(=S)NC2=O)c(C)n1-c1cccc(O)c1 | 66* | -1 | 1 | 97* | 37 | 19* | 66*
Cc1cc(/C=C2\C(=N)N3N=C(C(C)C)SC3=NC2=O)c(C)n1Cc1ccccc1 | 7 | 8 | 0 | -2 | . | . | .
FC(F)(F)c1cccc(N2CCN(C(=S)Nc3nccc4ccccc34)CC2)c1 | . | 3 | . | . | . | . | .
CC(C)Cn1c(N)c(C(=O)NCC2CCCO2)c2nc3ccccc3nc21 (stereo not drawn) | 43* | 1 | 0 | 4 | 103* | -5 | -5
CN(CCOC(=O)c1cc2ccccc2o1)C1CN(Cc2cn(Cc3ccccc3C(F)(F)F)nn2)S(=O)(=O)C1 (stereo not drawn) | . | 7 | . | . | . | . | .
COC1=C[C@H](C(=O)NCCOC(C)=O)[C@H](C)[C@@H](c2ccccc2)CC1=O | . | 2 | . | . | . | . | .
O=C(c1ccc(F)cc1F)N(Cc1ccccn1)CC1CCCO1 (stereo not drawn) | . | -3 | . | . | . | . | .
CCOC(=O)C1=C(C)N=c2s/c(=C/c3ccc(OCC(=O)O)c(OC)c3)c(=O)n2C1c1ccc(Cl)cc1 (stereo not drawn) | 40* | -3 | 0 | 17 | 85* | 3 | 14
CCOC(=O)C1=C(C)N=c2s/c(=C/c3ccccc3)c(=O)n2C1c1ccc(OC)c(OC)c1 (stereo not drawn) | 0 | -5 | -1 | -2 | . | . | .
CCOC(=O)N1CCN(C(=O)C[C@H]2C[C@@]3(C(=O)OC)C(=C[C@H](C4CCCC4)O[C@@H]3C)N(Cc3cccc4ccccc34)C2=O)CC1 | . | -11 | . | . | . | . | .
